The conditions of series [1]: ref [12]; cited from earlier work.
In series [2] the test system is EAE. Conditions: cited from earlier work.
Series [3] addresses bovine insulin (beta chain) aggregation (Bos taurus, UniProt P01317). Nature of the series: Chaperone assay: inhibition of DTT induced insulin aggregation. It is filed as biochemical. A digest of the protocol:
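Bovine insulin (150 µg) in 100 mM NaCl, 20 mM Tris pH 7.4, with or without varying peptide or protein concentrations, at 37°C; some runs at pH 5. Reduction is started at time zero with DTT (100 mM stock). Aggregation is followed as absorbance at 360 nm over 20 min. In time-of-addition runs, small heat shock protein or fibrils are added 3, 10 or 16 min after DTT, with a buffer-only addition as dilution control.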

The test system of series [4] is animal models of stroke, cardiac and retinal ischemia-reperfusion injury. Particulars: cited from earlier work.
The subject of series [5] is plasma proteins. Particulars: ref [13], cited from earlier work.
Series [6] deals with insulin fibril formation. In words: Inhibition of insulin amyloid fibril formation. Format: biochemical, bovine. Conditions: ThT fluorescence ex 440 nm, em 485 nm (fig. S2). A digest of the protocol: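 Fibril formation is tracked in the DTT-reduced insulin chaperone reaction: bovine insulin in NaCl/Tris pH 7.4 at 37°C, with or without test peptide fibrils. Thioflavin T is added from a 10 µM solution and fluorescence is read at 485 nm with excitation at 440 nm on a microplate reader.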

Chain of bovine insulin (beta chain) aggregation (P01317 25-54 limits assumed): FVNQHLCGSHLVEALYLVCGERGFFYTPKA

On to “73–92 of HspB5: linear peptide region within HspB5, residues 73–92 (DRFSVNLDVKHFSPEELKVK; UniProt P02511 73-92, looked up, fragment)”, for which, in series [1], the chaperone activity entry is “exhibited chaperone activity”. In series [2] (ref [12]), the “reduction of paralysis and histological neuroinflammation in EAE” value was “therapeutic, reducing paralysis and histological neuroinflammation in EAE”.
For Aβ 1–40: peptide from amyloid β A4, the “anti-inflammatory effect in EAE” value in series [2] (ameliorating paralysis and reducing brain inflammation, ref [6]) is given as “effective anti-inflammatory agents”.
With “HspB5: amyloid forming small heat shock protein”, the “inhibition of insulin aggregation when given at time 0” value in series [3] (150 µg HspB5 given at time 0) is listed as “fully inhibitory dose when given at time 0”. In addition, the “effect on light scattering when added 3 min after DTT” value in series [3] (150 µg HspB5 or Tau fibrils added three minutes after dithiothreitol (fig. S3)) is given as “rapid increase in light scattering”. The “effect on light scattering when added at 10 and 16 minutes” value in series [3] (added 10 and 16 minutes after initiation) is “increase in light scattering, albeit less of an increase at longer than earlier time points”. For the same substance, the “effect on insulin fibrillization after initiation” value in series [3] (added after initiation of fibril formation (figs. S3, S4)) was “can increase the light scattering after initiation of fibril formation”. The “therapeutic effect in stroke model” value in series [4] (ref [3]) was “therapeutic”. Further, the “therapeutic effect in cardiac and retinal ischemia-reperfusion injury” value in series [4] (ref [4], [5]) is on record as “therapeutic”. For the same substance, the “number of ligands precipitated from plasma” value in series [5] (enriched and temperature dependent binding) is reported as “approximately 70”. Further, in series [5], the “ligands that are acute phase, complement or coagulation proteins” value is recorded as “Greater than 50%”. For the same substance, the “inhibition of insulin fibril formation” value in series [6] is recorded as “effective inhibitors of insulin fibril formation”. Moreover, the “therapeutic effect in animal models of multiple sclerosis” value in series [2] (ref [2]) is “therapeutic”.

The values above are taken from PMC3684024 (Science translational medicine, 2013).
